Assay results taken from article PMC6209313 (Molecular Pharmaceutics, 2018).
≈ marks a conversion by molar mass, not a printed value. Read-outs that look alike come from different tables or passages of the source.

Tests used:
Dose number = assay type: physicochemical; details: for Do 80%: 80% of maximum drug load, 45 mL digestion medium; for lipolysis Do: applied drug load during in vitro lipolysis; for Do value: 80% loading, lipid-rich LBFs after digestion, maximum-value of 0.5 observed
[1] = Solid state characterization of drug precipitate; assay type: physicochemical; details: IIIB-MC, 60 min of digestion, PLM and Raman
How it was run: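 Drug-loaded IIIB-MC (1.25 g in 45 mL medium, pH-stat 6.5, 37 °C) digested with pancreatin. The pellet at 60 min was imaged immediately by crossed-polarizer light microscopy. Raman used 785 nm at 400 mW over 100–1890 cm–1, with SNV baseline correction and blank-pellet background correction. References were crystalline drug, blank and drug-spiked blank pellets, and melt-quenched amorphous drug.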

[2] = Drug solubility in lipolysis medium; assay type: physicochemical; details: for solubility at 24 h: dispersion medium of blank (placebo) LBF lipolysis, all LBFs, pH 6.5; for solubility fold-increase between dispersion and digestion media: IIIA-LC
How it was run: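 Placebo LBF digested in pH 6.5 buffer (2 mM Tris-maleate, 1.4 mM CaCl2·2H2O, 150 mM NaCl, FaSSIF 3.0 mM taurocholate/0.75 mM lecithin), 37 °C, porcine pancreatin. Media sampled at 10 min dispersion and 60 min digestion, lipase inhibited with 4-bromophenyl boronic acid, centrifuged. Supernatant shaken with excess crystalline drug at 37 °C, pH readjusted to 6.5. HPLC at 5 h and 24 h; value is mean of 24 h triplicates.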

[3] = Maximum drug loading capacity; assay type: physicochemical; details: 37 °C, mean (sd)
[4] = Acid/base/neutral class and ionization at the pH of lipolysis; assay type: physicochemical; details: pH 6.5
[5] = cited from earlier work; for solid form of precipitate during dispersion: dispersion (dilution in bile) ref 13; for solid form of precipitate during digestion: in vitro digestion of LBFs ref 11-17; for solid form of precipitate in vitro and in vivo: drug loaded into LBFs ref 41
[6] = In vitro lipolysis of drug-loaded IIIB-MC, quantification of precipitated drug; assay type: physicochemical; details: for degree of precipitated drug: 60 min of digestion; for precipitation during lipolysis at 80% loading: data not shown

SMILES | Do 80% (Dose number; IIIA-LC) | Do 80% (Dose number; IIIB-MC) | Do 80% (Dose number; IV) | solid form of precipitated drug in the pellet [1] | maximum drug loading capacity (loading) ([3]; IIIA-LC) | maximum drug loading capacity (loading) ([3]; IIIB-MC) | maximum drug loading capacity (loading) ([3]; IV) | solid form of precipitate during digestion [5] | other results
COc1ccccc1OCCNCC(O)COc1cccc2[nH]c3ccccc3c12 (stereo not shown) [Carvedilol] |  |  |  |  |  |  |  | amorphous form | solid form of precipitate during dispersion [5]: crystalline form
CCC(C)(C)C(=O)O[C@H]1C[C@@H](C)C=C2C=C[C@H](C)[C@H](CC[C@@H]3C[C@@H](O)CC(=O)O3)[C@H]21 [Simvastatin] |  |  |  |  |  |  |  | amorphous form | 
C(=C\c1ccccc1)/CN1CCN(C(c2ccccc2)c2ccccc2)CC1 [Cinnarizine] | 0.2 | 0.5 | 2.1 |  | 34.5 (3.2) mg/g | 41.8 (0.7) mg/g | 43.2 (1.7) mg/g | amorphous character or in a molecular dispersion with digestion components | Do value (Dose number): ≤ 1; solid form of precipitated material ([5]; pH 4.0, 5.5, and 6.5 (ionized) ref 12): noncrystalline; solid form of precipitated material ([5]; pH 8.0 (unionized) ref 12): crystalline; solubility fold-increase between dispersion and digestion media [2]: 6 fold; extent of ionization [4]: 90%
Cc1c(Cl)cccc1Nc1ccccc1C(=O)O [Tolfenamic acid] |  |  |  |  |  |  |  | crystalline form | 
CCOC(=O)N1CCC(=C2c3ccc(Cl)cc3CCc3cccnc32)CC1 [Loratidine] |  |  |  |  |  |  |  | crystalline form | solid form of precipitate during dispersion [5]: crystalline form
CC(C)OC(=O)C(C)(C)Oc1ccc(C(=O)c2ccc(Cl)cc2)cc1 [Fenofibrate] |  |  |  |  |  |  |  | crystalline form | solid form of precipitate in vitro and in vivo [5]: crystalline form

Now from value to compound, other results behind:

Do 80% (Dose number; IIIA-LC) | Do 80% (Dose number; IIIB-MC) | Do 80% (Dose number; IV) | solid form of precipitated drug in the pellet [1] | maximum drug loading capacity (loading) ([3]; IIIA-LC) | maximum drug loading capacity (loading) ([3]; IIIB-MC) | maximum drug loading capacity (loading) ([3]; IV) | SMILES | solid form of precipitate during digestion [5] | other results
14.5 | 54.6 | 55.8 | hydrate form | 13.6 (0.4) mg/g | 50.9 (1.6) mg/g | 80.7 (4.5) mg/g | O=C(Nc1ccc([N+](=O)[O-])cc1Cl)c1cc(Cl)ccc1O [Niclosamide] |  | lipolysis Do (Dose number; IIIB-MC): 11.1; solubility at 24 h [2]: < 80 µg/mL
0.2 | 0.5 | 1.4 |  | 9.7 (1.2) mg/g | 23.0 (1.0) mg/g | 29.9 (1.5) mg/g | CC(=O)N1CCN(c2ccc(OCC3COC(Cn4ccnc4)(c4ccc(Cl)cc4Cl)O3)cc2)CC1 (stereo not shown) [Ketoconazole] |  | Do value (Dose number): ≤ 1; solubility fold-increase between dispersion and digestion media [2]: 2 fold; extent of ionization [4]: 42%
0.0 | 0.1 | 0.4 |  | 3.9 (1.2) mg/g | 17.7 (1.2) mg/g | 21.5 (2.1) mg/g | O=C(CCCN1CCC(O)(c2ccc(Cl)cc2)CC1)c1ccc(F)cc1 [Haloperidol] |  | Do value (Dose number): ≤ 1; solubility fold-increase between dispersion and digestion media [2]: 11 fold; extent of ionization [4]: 99%
4.9 | 9.5 | 13.5 | crystalline form | 16.4 (0.7) mg/g | 38.8 (1.4) mg/g | 50.1 (1.2) mg/g | C#C[C@]1(O)CC[C@H]2[C@@H]3CCC4=Cc5oncc5C[C@]4(C)[C@H]3CC[C@@]21C [Danazol] | crystalline form | lipolysis Do (Dose number; IIIB-MC): 4.8; solid form of precipitate in previous in vitro lipolysis studies [5]: crystalline form; solid form of precipitate in vitro and in vivo [5]: crystalline form
0.7 | 1.6 | 2.4 | crystalline and amorphous mixture | 31.9 (1.1) mg/g | 84.7 (3.5) mg/g | 121.3 (4.2) mg/g | COc1ccc2c(c1)c(CC(=O)O)c(C)n2C(=O)c1ccc(Cl)cc1 [Indomethacin] |  | degree of precipitated drug [6]: 2%; precipitation during lipolysis at 80% loading [6]: did not precipitate; solubility at 24 h [2]: 1500 to 1700 µg/mL (≈ 4.19 to 4.75 mM)
6.8 | 9.1 | 11.1 | crystalline and amorphous mixture | 75.4 (4.7) mg/g | 176.2 (2.1) mg/g | 218.0 (9.3) mg/g | CCOC(=O)C1=C(C)NC(C)=C(C(=O)OC)C1c1cccc(Cl)c1Cl (stereo not shown) [Felodipine] |  | lipolysis Do (Dose number; IIIB-MC): 9.1
1.4 | 2.9 | 4.6 | crystalline form |  |  |  | COC1=CC(=O)C[C@@H](C)[C@]12Oc1c(Cl)c(OC)cc(OC)c1C2=O [Griseofulvin] |  | degree of precipitated drug [6]: 11%; precipitation during lipolysis at 80% loading [6]: did not precipitate
